Compound activity as filed in PubChem BioAssay.
Sampled rows, rich in hits. Any-hit rate of the full collection: about 3.1%.
pPAFAH FP inh = inhibitors of human plasma PAF acetylhydrolase (pPAFAH); Q13093; recombinant pPAFAH, FP-rhodamine probe fluorescence polarization; inhibition, % at 3.39 µM; 330,000 compounds, 1.5% hits; AID 463082;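 active means inhibition above the mean inhibition across the screen plus 3 SD, cut at about 25% in these data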;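 further: inhibitors block binding of the rhodamine activity-based probe so polarization drops; 0% = enzyme with DMSO and 100% = wells lacking pPAFAH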
Apaf-1 inh = human Apaf-1 inhibition; O14727; reconstituted apoptosome caspase-3 activity, DEVD-Rh110 fluorescence; inhibition, % at 20 µM; 330,000 compounds, 0.71% hits; AID 489030; active means inhibition of at least 40% at 20 µM;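 further: plate controls were DMSO wells for no effect and DEVD-CHO caspase inhibitor wells for full effect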
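System – cell-free apoptosome with Apaf-1, procaspase-3 and caspase-9 · Buffer or medium – pH 7.5 Hepes buffer with CHAPS, BSA, DTT · Also added – cytochrome c with DEVD-Rh110 · Times – 30 min compound preincubation, 50 min activation, room temperature · Technique – Rh110 fluorescence intensity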
PAFAH1B3 FP inh = blocks human PAF acetylhydrolase 1B catalytic subunit 3; Q15102; recombinant PAFAH1B3, FP-rhodamine probe, fluorescence polarization; inhibition, % at 3.39 µM; 340,000 compounds, 0.28% hits;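 active means inhibition above the screen-wide average of all tested compounds plus 3 SD, cut at about 25% in these data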;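 further: 0% = enzyme with DMSO only and 100% = wells lacking PAFAH1B3 protein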
Target sequence (Q15102 whole entry, looked up): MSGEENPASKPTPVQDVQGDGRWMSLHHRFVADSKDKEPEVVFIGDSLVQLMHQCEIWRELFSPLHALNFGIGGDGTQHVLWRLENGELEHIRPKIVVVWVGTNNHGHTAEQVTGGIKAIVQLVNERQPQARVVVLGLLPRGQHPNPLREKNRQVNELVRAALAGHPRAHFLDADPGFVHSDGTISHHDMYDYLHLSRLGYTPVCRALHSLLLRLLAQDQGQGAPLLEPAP
PAFAH1B2 FP inh = PAFAH1B2 (human) inhibition. recombinant PAFAH1B2, FP-rhodamine activity probe, fluorescence polarization. inhibition, % at 3.39 µM. P68402. 340,000 compounds, 1.2% hits;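 active means inhibition above the mean of all tested compounds plus 3 SD, cut at about 24% in these data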;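 further: 0% = enzyme with DMSO and 100% = wells lacking PAFAH1B2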
Target sequence (P68402 whole entry, looked up): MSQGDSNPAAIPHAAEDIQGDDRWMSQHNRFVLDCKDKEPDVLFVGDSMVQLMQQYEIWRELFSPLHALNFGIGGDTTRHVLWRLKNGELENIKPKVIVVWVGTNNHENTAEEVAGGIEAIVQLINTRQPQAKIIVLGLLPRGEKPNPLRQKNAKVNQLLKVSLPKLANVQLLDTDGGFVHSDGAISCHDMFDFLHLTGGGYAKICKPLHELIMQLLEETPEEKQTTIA
PAFAH2 FP inh = PAFAH2 (human) inhibition. AID 492956. Q99487. 340,000 compounds, 0.99% hits. recombinant PAFAH2, FP-rhodamine activity probe, fluorescence polarization. inhibition, % at 3.39 µM;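 active means inhibition above the mean over all tested compounds plus 3 SD, cut at about 30% in these data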;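 further: inhibitors block probe labeling of enzyme so polarization drops; 0% = enzyme with DMSO and 100% = wells lacking PAFAH2 protein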
pPAFAH confirm = confirmation of human plasma PAF acetylhydrolase (pPAFAH) inhibitors | shares compounds with pPAFAH FP inh | recombinant pPAFAH, FP-Rh probe fluorescence polarization | inhibition, % at 3.39 µM | 2,300 compounds, 72% hits | AID 463230;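 active means mean inhibition of the triplicate above the hit cutoff set for the earlier primary screen, cut at about 25% in these data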;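 further: 0% = enzyme with DMSO and 100% = wells lacking pPAFAH enzyme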
Apaf-1 inh conf2 = confirmation of Apaf-1 inhibitors; shares compounds with Apaf-1 inh; reconstituted apoptosome, caspase-3 DEVD-Rh110 fluorescence; inhibition, % at 20 µM; 1,800 compounds, 25% hits;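 active means mean inhibition of at least 40% at 20 µM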;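 further: plate controls were DMSO wells for no effect and DEVD-CHO caspase inhibitor control wells for full effect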
Rh110 interf inh = Rh110 signal interference in Apaf-1 inhibitor counter-screen | 1,800 tested, under 10 active | Rh110 fluorescence interference, quenched caspase reaction | activation (fluorescence interference), % at 20 µM | AID 504615 | shares compounds with Apaf-1 inh;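 active means signal rise of 40% or more at 20 µM, treated as a fluorescence artifact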
Fluor interf inh = Apaf-1 inhibitor counter-screen fluorescence artifact; shares compounds with Apaf-1 inh; fluorescence interference counterscreen, Apaf-1 assay format; IC50, µM; 460 tested, under 10 active; AID 588538; call rule not given here
* hit, by the source's call; x = no result given.

SMILES | pPAFAH FP inh | Apaf-1 inh | PAFAH1B3 FP inh | PAFAH1B2 FP inh | PAFAH2 FP inh | pPAFAH confirm | Apaf-1 inh conf2 | Rh110 interf inh | others
OC(CNCC1CCCO1)Cn1c2ccc(Cl)cc2c2cc(Cl)ccc21 (stereo not drawn) | 41* | 43* | -6 | 1 | -13 | 34* | 14 | 9
COc1cccc(/C=C2/Sc3ccc(C(=O)NCCN4CCCCCC4)cc3NC2=O)c1 | 37* | 40 | -2 | 4 | -5 | 44* | 32 | 4
Oc1cccc(C=Nc2cccc3ccccc23)c1O | 76* | 74* | 28* | 9 | 27 | 8 | 11 | 4
O=C(Cn1cnc2sc3c(c2c1=O)CCCC3)NCC(=O)Nc1ccc(F)cc1F | -1 | 8 | 2 | 0 | -1 | x | x | x
COc1ccc(CCNC(=O)COC(=O)/C=C/c2ccc(OCC#N)c(OC)c2)cc1 | -2 | -2 | 12 | 1 | -1 | x | x | x
Oc1cccc(C=NCc2ccccc2)c1O | 57* | 82* | 22 | 6 | 9 | 5 | 8 | -6
COc1cc(/C=C2\C(=N)N3N=C(N4CCOCC4)SC3=NC2=O)ccc1OC(=O)c1ccccc1 | 15 | 6 | 1 | 12 | 26 | x | x | x
O=C(O)c1ccc(N(Cc2ccccc2)S(=O)(=O)c2ccccc2)cc1 | 5 | -3 | 11 | 4 | 6 | x | x | x
C=CCN1C(=O)c2ccc(C(=O)N(CCC)CC(=O)Nc3ccccc3C)cc2C1=O | -3 | 9 | 3 | -1 | -3 | x | x | x
Cc1ccc(S(=O)(=O)/N=C2\C=C(Nc3ccc(O)cc3)C(=O)c3ccccc32)cc1 | 38* | 96* | 61* | 27* | 35* | 33* | 97* | 1 | Fluor interf inh=>100
O=C(CCC(=O)c1cccs1)OCc1ccc([N+](=O)[O-])cc1 | -2 | 4 | 9 | 0 | 0 | x | x | x
N#Cc1sc2nc(-c3ccccc3)cc(-c3ccco3)c2c1N | 43* | 90* | 34* | 5 | 23 | 15 | 14 | -4
Cc1cccc(C(=O)N(C(=O)c2cccc(C)c2)N(C)C)c1 | x | x | 9 | 1 | -6 | x | x | x
CC(=O)N1CCN(c2ccc(NCc3ccco3)cc2)CC1 | 9 | -3 | 3 | -3 | 1 | x | x | x
Cc1ccc(-n2c(SCC(=O)NC3CCS(=O)(=O)C3)nc3ccccc3c2=O)cc1C (stereo not drawn) | 5 | -5 | -2 | -3 | -2 | x | x | x
Cc1ccc(NC(=O)C(c2ccccc2)N2CCN(CC(=O)N3CCOCC3)CC2)cc1Cl (stereo not drawn) | 3 | -13 | 9 | -1 | -3 | x | x | x
C[C@@H]1O[C@@H](O[C@H]2[C@H](O)[C@@H](O)[C@H](Oc3c(-c4ccc(O)cc4)oc4cc(O)cc(O)c4c3=O)O[C@@H]2CO)[C@H](O)[C@H](O)[C@H]1O | 9 | -8 | 6 | 1 | 3 | x | x | x
COc1ccc(C(=O)COC(=O)c2ccc(N(C)C)cc2)cc1 | 6 | -4 | -1 | -2 | 5 | x | x | x
Cc1cc(NCCCCCCCNc2cc(C)nc3cc([N+](=O)[O-])ccc23)c2ccc([N+](=O)[O-])cc2n1 | x | x | 18 | 0 | 9 | x | x | x
COc1cccc2nc3cc(C)c(C)cc3nc12 | 42* | 84* | 25 | 23 | 25 | 13 | 22 | 7
O=c1[nH]nc(CNc2ccc(O)cc2)c2ccccc12 | 59* | 94* | 17 | 8 | 15 | -6 | 4 | 0
Cc1cc2c(N)cccc2nn1 | 73* | 97* | 33* | 26* | 38* | 6 | 27 | 0
CCSc1ccc2c(c1)N(CCCN1CCN(C)CC1)c1ccccc1S2 | 37* | 57* | 15 | 0 | 21 | 42* | 18 | -1
CCOc1cccc(CNc2ccc(O)cc2)c1OCc1ccccc1Cl | 32* | 97* | 6 | 5 | 2 | x | 26 | 8
OCCN1CCN(CCCN2c3ccccc3Sc3ccc(C(F)(F)F)cc32)CC1 | 40* | 48* | 13 | 6 | -3 | 38* | 9 | 5
CN1CCN(CCCN2c3ccccc3Sc3ccc(Cl)cc32)CC1 | 45* | 57* | 8 | 1 | 5 | 42* | 14 | 6
CCN1C(=O)c2cccc3c(S(=O)(=O)N(C(C)=O)c4ccc(OC(C)=O)cc4)ccc1c23 | -1 | 11 | 10 | 8 | -2 | x | x | x
